Assay outcomes: PubChem, several laboratories
Shown are actives, neighbours in structure and some others; about 3.7% of the full set was active somewhere.
GPR7 antagonist – GPR7 receptor antagonists, primary screen, cell-based, fluorescence, single concentration; Neuropeptides B/W receptor type 1 (Homo sapiens), P48145; GPR7-expressing cells, fluorescence antagonist assay; inhibition, % at 4.4 µM; 1.1% of 290,000 active; AID 1861, 2009; in the data active means inhibition above about 16%, passing the limit was not always enough;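 further: cells stimulated with the agonist NPW; 0% = agonist with vehicle and 100% = vehicle without agonist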
PGE2 EP2 inh – human EP2 receptor antagonists, primary screen, TR-FRET cAMP, C6 glioma cells | Prostaglandin E2 receptor EP2 subtype (Homo sapiens), P43116 | C6 glioma cells expressing human EP2; cells stimulated with saturating PGE2 | inhibition, % at 25 µM | 0.52% of 260,000 active;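 active means percent inhibition above 40 after rounding to a whole number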;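 further: rat C6 glioma host cells with rolipram phosphodiesterase inhibitor present; the protocol text gives 20 µM as final concentration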
Target sequence (P43116 whole entry, looked up): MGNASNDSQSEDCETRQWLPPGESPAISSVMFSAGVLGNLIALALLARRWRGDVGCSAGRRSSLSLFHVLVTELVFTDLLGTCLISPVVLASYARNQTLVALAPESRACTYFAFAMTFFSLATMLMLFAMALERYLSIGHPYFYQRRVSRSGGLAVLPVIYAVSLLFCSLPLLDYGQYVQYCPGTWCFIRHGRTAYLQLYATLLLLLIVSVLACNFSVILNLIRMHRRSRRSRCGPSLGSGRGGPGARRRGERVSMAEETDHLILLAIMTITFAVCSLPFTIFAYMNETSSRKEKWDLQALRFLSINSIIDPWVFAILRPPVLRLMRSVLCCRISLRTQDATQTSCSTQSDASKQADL
CHO parental Ca – ATP-evoked calcium signal inhibitors, parental CHO, primary screen, counter-screen for OX1R antagonist project, cell-based, fluorescence, Fluo-8 calcium dye | parental CHO-K1, ATP-induced calcium, Fluo-8 fluorescence | inhibition, % at 5.6 µM | 0.63% of 330,000 active;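 active means inhibition above that plate's mean sample inhibition plus 3 SD, cut at about 26% in these data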;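 further: 0% = ATP-challenged DMSO wells and 100% = DMSO wells without ATP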
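Test system: untransfected parental CHO cell line. Compound: one dose, 5.6 µM nominal. Detection: intracellular calcium via Fluo-8 no-wash fluorescent dye. Measure: % inhibition. Benchmarks: ATP-challenged DMSO wells low, unchallenged DMSO wells high.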
EP2 mod – EP2 receptor modulators, cAMP readout, primary screen, cell-based, HTRF cAMP, PGE2 stimulation; Prostaglandin E2 receptor EP2 subtype (Homo sapiens), P43116; EP2-expressing cells, cAMP HTRF FRET, PGE2 co-stimulation; induction, % at 25 µM; 0.83% of 260,000 active; AID 940, 2007;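 active means compounds whose cAMP rise, as percent of the full-agonist control response, exceeds 60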;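 further: rat C6 glioma line stably carrying human EP2 under a CMV promoter; the protocol text gives 20 µM as final concentration; 100% = response of wells given 1 µM PGE2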
OX1R antag-1 – OX1R (HCRTR1) antagonists, primary screen, fluorescence, CHO/OX1R cells, Fluo-8 calcium, orexin A; 0.43% of 330,000 active; AID 434989, 2010; Fluo-8 calcium fluorescence; inhibition, % at 5 µM;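 active means inhibition above its plate's threshold, mean inhibition of all tested compounds on the plate plus 3 SD, cut at about 37% in these data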;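 further: 0% = orexin A challenge wells and 100% = SB-334867-A antagonist wells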
OX1R antag-2 – antagonists of human orexin 1 receptor (OX1R). 1.8% of 330,000 active. inhibition, % at 6.6 µM. OX1R-expressing cells, FRET antagonist read-out; in the data active means inhibition mostly above about 38%, no sharp cut-off; inactive means mostly below about 40%;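 further: 0% = agonist challenge alone and 100% = reference antagonist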
The depositor's hits bear a star; / = no result given.

SMILES	GPR7 antagonist	PGE2 EP2 inh	CHO parental Ca	EP2 mod	OX1R antag-1	OX1R antag-2
O=C(Cc1cccs1)N(CC1CCCO1)C1(C(=O)NC2CCCC2)CCCCC1 (stereo unspecified)	37*	2	-24	10	-28	10
O=[N+]([O-])c1ccc(-c2nnc3cccc(Cl)n23)cc1	-6	/	-7	/	-18	49*
O=C1OCC2=C1C(c1ccc(F)cc1)c1cc3c(cc1N2)OCO3 (stereo unspecified)	19*	5	/	11	/	/
O=C(c1n[nH]c(=O)c2ccccc12)N1CCN(S(=O)(=O)c2ccccc2Cl)CC1	/	/	-16	/	-22	6
CC(=O)O[C@H]1CC[C@@]2(C)C(=CC[C@H]3[C@H]2CC[C@]2(C)[C@@H]4[C@@H](C)[C@]5(CC[C@H](C)CN5)O[C@@H]4C[C@@H]32)C1	/	45*	/	11	/	/
COc1cccc(C(CNC(=O)C2CCN(C(=O)Nc3ccccc3)CC2)N(C)C)c1 (stereo unspecified)	/	/	-16	/	-18	6
Cc1ccc2cc3c(nc2c1)OCC(=O)N(Cc1cccnc1)C3	/	/	/	-23	/	/
C=C(C)Cn1c(=O)c2c(nc3n2CCN3c2cccc(Cl)c2C)n(C)c1=O	/	12	-9	/	-35	12
CN(C)S(=O)(=O)c1cccc(C(=O)Nc2cc(Cl)ccc2O)c1	-13	14	-7	-13	-25	15
O=C(CSc1nn(-c2ccccc2)c(=S)s1)Nn1cnnc1	4	/	2	-2	-14	34
Cc1cccc(NCCC(=O)c2ccc([N+](=O)[O-])cc2)c1C	-12	7	-10	-13	-17	42*
COc1ccc(NC(=O)N2CCN(c3cccc(C(F)(F)F)c3)CC2)cc1	3	11	27	18	8	19
CC1=NN(C(=O)COc2cc(C)ccc2C(C)C)C(O)(c2ccccc2)C1 (stereo unspecified)	9	3	-31	61*	-38	5
CCC(CC)C(=O)N=C1SC2CS(=O)(=O)CC2N1CCc1ccc(OC)c(OC)c1 (stereo unspecified)	-8	6	-13	2	-26	9
CN(C)S(=O)(=O)c1ccc(Nc2ccc(O)c3c2C(=O)c2c([N+](=O)[O-])ccc(O)c2C3=O)cc1	/	59*	/	-34	/	/
Cc1cc(-c2cccs2)c2c(n1)sc1c(=O)[nH]c(=O)[nH]c12	1	47*	-10	31	-17	21
CCc1ccccc1NC(=O)Cn1nnc(C(=O)NCc2cccc(OC)c2)c1N	-5	/	-9	/	-13	9
COc1ccc2c(c1)CCC1C2=NN(/C(C)=C\C(C)=O)C1c1ccc(F)cc1 (stereo unspecified)	-6	6	-16	-30	-12	17
Cc1ccc(Oc2nc3ccccn3c(=O)c2/C=C(\C#N)C(=O)NC2CCS(=O)(=O)C2)cc1 (stereo unspecified)	-14	14	-12	-29	-5	27
C=CCc1cccc(/C=N/NC(=O)c2ccccc2OC)c1O	19*	12	-13	-3	-26	26
Cc1ccc(S(=O)(=O)NNC(=O)c2sccc2-n2cccc2)cc1	-10	6	-6	11	-16	12
CCCCCCCCCCCCCCCC[n+]1ccc(/C=N/O)cc1	1	1	80*	-2	58*	38
CCOC(=O)C(CC(C)C)CP(=O)(O)CNC(=O)OCc1ccccc1 (stereo unspecified)	0	6	5	13	2	10
O=C(Cn1ncc2c3ccccc3n(Cc3ccccc3)c2c1=O)NCCN1CCOCC1	-8	/	-29	/	-22	10
Oc1ccc(-c2cn3cc(C(F)(F)F)ccc3n2)cc1	-12	11	-2	-37	-19	31
SMILES	GPR7 antagonist	PGE2 EP2 inh	CHO parental Ca	EP2 mod	OX1R antag-1	OX1R antag-2
O=C1NC(=O)N(c2cccc(Br)c2)C(=O)/C1=C/c1cccc(O)c1	/	9	/	-1	/	/
O=Cc1ccc(OCc2cccc(C(F)(F)F)c2)cc1O	-12	6	-12	63*	-18	3
COc1ccc2c(c1)nc(CN1CCN(CCO)CC1)n2C	-13	/	-7	/	-14	11
O=C(Nc1cccc2ccccc12)N1CCCCC1	/	16	/	14	/	/
O=C(NC1C/C=C\C(c2ccccc2)N(c2ccccc2)C(=O)C1)OCC1c2ccccc2-c2ccccc21 (stereo unspecified)	/	/	-23	/	-23	-1
CCc1cc2c(N3CCN(c4ccccc4)CC3)ncnc2s1	4	12	60*	-23	58*	31
COC(=O)c1c(C)[nH]c(C(=O)CSc2nnnn2-c2ccccc2)c1C	8	/	-1	-1	-17	1
O=C(NC1CCN(Cc2ccccc2)CC1)C1CCN(S(=O)(=O)c2cccc3cccnc23)CC1	-2	16	-18	/	-6	14
COC(=O)Nc1ccccc1C(=O)N1CCN(c2ccc(C)cc2)CC1	-9	7	-8	15	-16	6
O=C(O)c1ccc(OS(=O)(=O)c2ccc(Cl)s2)c(Cl)c1	/	/	-8	/	-12	2
CCOC(=O)c1c(/N=C/c2cc([N+](=O)[O-])ccc2O)sc(C)c1C	23*	5	-8	-9	-10	25
Cc1cccc(Nc2nc(N)c([N+](=O)[O-])c(N3CC(C)CC(C)C3)n2)c1 (stereo unspecified)	-20	5	-31	63*	-52	20
CN(C)c1ccc(-c2nc3ccccc3c(=O)[nH]2)cc1	-12	10	-4	-18	17	57*
O=C1C2[C@@H](c3ccccc3)N[C@@H](c3ccccc3)C1[C@@H](c1ccccc1)N[C@H]2c1ccccc1	/	47*	/	-9	/	/
CSc1nc(Cc2ccccc2)nc2ccccc12	5	12	-11	62*	-17	18
CC1Cc2ccccc2N1C(=O)CSc1nc(N)cc(=O)[nH]1 (stereo unspecified)	1	8	/	-2	/	/
Cn1cccc1-c1nc2ccc(NC(=O)c3cccs3)cc2[nH]1	-6	48*	3	-12	9	39
Cc1cc(C)n(CC2CC(=O)N(c3cc(Cl)cc(Cl)c3)C2=O)n1 (stereo unspecified)	4	6	-6	20	-20	12
O=S(=O)(c1ccccc1)N1CCC(O)(CSc2ccccc2)CC1	7	3	-2	-73	-5	34
CCN1CCN(c2nnc(-c3ccccc3)c3ccccc23)CC1	12	/	0	/	-9	4
Cc1ccc(NC(=O)c2cc(-c3cccc(O)c3)on2)cc1C	-4	30	21	-19	13	38*
O=C(CCc1nc(-c2ccccc2F)no1)Nc1ccc(Oc2ccccc2)cc1	-7	8	39*	25	62*	55
CSc1cccc(NC(=S)N(Cc2ccc(C)cc2)Cc2cccnc2)c1	-20	5	46*	35	14	31
